Experimental data taken from ChEMBL document CHEMBL1140080, “Adamantyl-substituted retinoid-derived molecules that interact with the orphan nuclear receptor small heterodimer partner: effects of replacing the 1-adamantyl or hydroxyl group on inhibition of cancer cell growth, induction of cancer cell apoptosis, and inhibition of SRC homology 2 …” (J Med Chem, 2008).

Tests used:
[1] = target: T1, Nuclear receptor subfamily 0 group B member 2 (Homo sapiens, UniProt Q15466); assay: Displacement of [5,5'-3H2]AHPN from human recombinant GST-SHP by liquid scintillation counting relative to 3-Cl-AHPC
T1 sequence (Q15466 whole entry): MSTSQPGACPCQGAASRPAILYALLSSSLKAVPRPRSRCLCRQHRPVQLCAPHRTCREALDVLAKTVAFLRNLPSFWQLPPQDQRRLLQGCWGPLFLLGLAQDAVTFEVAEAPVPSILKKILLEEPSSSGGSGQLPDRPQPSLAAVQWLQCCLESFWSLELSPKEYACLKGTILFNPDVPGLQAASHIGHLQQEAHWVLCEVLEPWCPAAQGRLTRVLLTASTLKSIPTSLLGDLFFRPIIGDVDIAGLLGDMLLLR
Outline: (§1)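 Recombinant GST–human SHP was bound to glutathione–Sepharose beads and incubated 2 h with 5 nM [5,5′-3H2]AHPN with or without competitor (1.0, 5.0 or 50 μM). Beads were washed twice and counted. Displacement was expressed relative to 50 μM 3-Cl-AHPC set as 100%.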

[2] = target: T2, Tyrosine-protein phosphatase non-receptor type 11 (Homo sapiens, UniProt Q06124); assay: Inhibition of SHP2 overexpressed in human KG1 cells; type: cell-based, KG-1
T2 sequence (Q06124 whole entry): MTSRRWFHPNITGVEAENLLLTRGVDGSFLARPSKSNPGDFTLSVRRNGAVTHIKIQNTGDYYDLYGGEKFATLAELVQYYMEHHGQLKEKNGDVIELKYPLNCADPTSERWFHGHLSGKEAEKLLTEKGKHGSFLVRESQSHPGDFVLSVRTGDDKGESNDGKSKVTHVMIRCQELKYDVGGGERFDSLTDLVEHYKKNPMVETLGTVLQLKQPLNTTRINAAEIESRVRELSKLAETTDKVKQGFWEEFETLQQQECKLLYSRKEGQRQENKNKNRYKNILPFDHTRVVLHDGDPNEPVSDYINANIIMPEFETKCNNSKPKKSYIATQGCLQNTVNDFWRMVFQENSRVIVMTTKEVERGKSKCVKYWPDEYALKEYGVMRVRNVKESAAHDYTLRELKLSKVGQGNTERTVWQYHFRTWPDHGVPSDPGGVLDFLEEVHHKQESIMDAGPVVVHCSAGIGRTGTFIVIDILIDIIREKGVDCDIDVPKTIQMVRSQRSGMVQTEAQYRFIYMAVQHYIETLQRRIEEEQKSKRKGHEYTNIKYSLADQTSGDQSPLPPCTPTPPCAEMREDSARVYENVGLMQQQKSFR
Outline: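 Shp-2 PTP activity was measured as hydrolysis of the fluorogenic substrate 6,8-difluoro-4-methylumbelliferyl phosphate in the presence of analogue in Me2SO or Me2SO alone (final concentration 5%).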

[3] = Induction of apoptosis in human HL60R cells at 0.1 uM after 24 hrs by acridine orange staining; type: functional
Outline: (§2)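 KG-1, HL-60R (24 h) or MDA-MB-231 (96 h) cells in 5% FBS medium attached overnight, then were treated with analogue in Me2SO or vehicle (final 0.1% Me2SO). Apoptotic cells were scored by acridine orange staining on at least three replicates. Tested concentrations were 0.1–5.0 μM, plus 25 μM for KG-1.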

[4] = Induction of apoptosis in human HL60R cells at 1.0 uM after 24 hrs by acridine orange staining; type: functional; outline: as §2
MDA-MB-231 [5] = assay: Induction of apoptosis in human MDA-MB-231 cells at 1.0 uM after 96 hrs by acridine orange staining; type: functional; outline: as §2
MDA-MB-231 [6] = assay: Induction of apoptosis in human MDA-MB-231 cells at 2.0 uM after 96 hrs by acridine orange staining; type: functional; outline: as §2
KG-1 [7] = assay: Induction of apoptosis in human KG1 cells at 1.0 uM […] by acridine orange staining; type: functional
KG-1 [8] = assay: Induction of apoptosis in human KG1 cells at 5.0 uM […] by acridine orange staining; type: functional
KG-1 [9] = assay: Induction of apoptosis in human KG1 cells after 48 hrs by acridine orange staining; type: functional, cell-based; conditions: KG-1, 48 h
[10] = Antiproliferative activity against human KG1 AML cells after 48 hrs by MTT assay; type: functional, cell-based; conditions: in the assay text read “by hemocytometer cell counting” for “by MTT assay”
Outline: (§3)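 KG-1 cells in 5% FBS medium attached overnight, then treated 48 h with analogue in Me2SO or Me2SO alone (final 0.1%). Cells were harvested and counted by hemocytometer in triplicate wells. Highest concentration evaluated was 5 μM.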

DU-145 [11] = assay: Antiproliferative activity against human DU145 cells after 72 hrs by MTT assay; type: functional, cell-based; conditions: DU-145, 72 h
Outline: (§4)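 Cells attached for 24 h, then exposed 72 h to analogue in Me2SO or Me2SO alone (final Me2SO 0.1%), with media and compound renewed after 48 h. Viable cells were measured by MTS tetrazolium reduction in three replicates. Top concentration tested per compound was 2.5, 5, 10, 20 or 100 μM.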

MDA-MB-231 [12] = assay: Antiproliferative activity against human MDA-MB-231 cells after 72 hrs by MTT assay; type: functional, cell-based; conditions: MDA-MB-231, 72 h; outline: as §4
[13] = Antiproliferative activity against human H292 cells after 72 hrs by MTT assay; type: functional, cell-based; conditions: NCI-H292, 72 h; outline: as §4
[14] = Antiproliferative activity against human KG1 AML cells at 5 uM after 48 hrs by MTT assay; type: functional; conditions: in the assay text read “by hemocytometer cell counting” for “by MTT assay”; outline: as §3
DU-145 [15] = assay: Antiproliferative activity against human DU145 cells at 2.5 uM after 72 hrs by MTT assay; type: functional; conditions: DU-145, 72 h; outline: as §4
MDA-MB-231 [16] = assay: Antiproliferative activity against human MDA-MB-231 cells at 2.5 uM after 72 hrs by MTT assay; type: functional; conditions: MDA-MB-231, 72 h; outline: as §4
[17] = Antiproliferative activity against human H292 cells at 2.5 uM after 72 hrs by MTT assay; type: functional; conditions: NCI-H292, 72 h; outline: as §4
[18] = Growth inhibition of human HL60R cells at 0.1 uM after 24 hrs by hemocytometer; type: functional; conditions: read-out: GI
Outline: (§5)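 HL-60R cells in medium with 5% FBS attached overnight, then received analogue in Me2SO or vehicle (final Me2SO 0.1%) for 24 h. Cells were harvested and counted in triplicate wells with a hemocytometer.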

[19] = Growth inhibition of human HL60R cells at 1.0 uM after 24 hrs by hemocytometer; type: functional; conditions: read-out: GI; outline: as §5
[20] = Growth inhibition of HMVE cells after 72 hrs by alamar blue method; type: cell-based; conditions: Homo sapiens
[21] = Growth inhibition of HMVE cells at 0.5 uM after 72 hrs by alamar blue method; type: cell-based; conditions: human, HMVE cells; read-out: GI
[22] = target: T3, Nuclear receptor subfamily 0 group B member 2 (Homo sapiens) (UniProt Q15466); assay: Displacement of [5,5'-3H2]AHPN from human recombinant GST-SHP at 50 uM by liquid scintillation counting relative to 3-Cl-AHPC; outline: as §1
T3 sequence (whole entry): T1 sequence (Q15466 whole entry)

KG-1 [23] = assay: Induction of apoptosis in human KG1 cells at 25 uM […] by acridine orange staining; type: functional
DU-145 [24] = assay: Antiproliferative activity against human DU145 cells at 5 uM after 72 hrs by MTT assay; type: functional; conditions: DU-145, 72 h; outline: as §4
MDA-MB-231 [25] = assay: Antiproliferative activity against human MDA-MB-231 cells at 5 uM after 72 hrs by MTT assay; type: functional; conditions: MDA-MB-231, 72 h; outline: as §4
[26] = Antiproliferative activity against human H292 cells at 5 uM after 72 hrs by MTT assay; type: functional; conditions: NCI-H292, 72 h; outline: as §4
[27] = Antiproliferative activity against human H292 cells at 20 uM after 72 hrs by MTT assay; type: functional; conditions: NCI-H292, 72 h; outline: as §4
DU-145 [28] = assay: Antiproliferative activity against human DU145 cells at 20 uM after 72 hrs by MTT assay; type: functional; conditions: DU-145, 72 h; outline: as §4
MDA-MB-231 [29] = assay: Antiproliferative activity against human MDA-MB-231 cells at 20 uM after 72 hrs by MTT assay; type: functional; conditions: MDA-MB-231, 72 h; outline: as §4
[30] = Antiproliferative activity against human H292 cells at 100 uM after 72 hrs by MTT assay; type: functional; conditions: NCI-H292, 72 h; outline: as §4
DU-145 [31] = assay: Antiproliferative activity against human DU145 cells at 100 uM after 72 hrs by MTT assay; type: functional; conditions: DU-145, 72 h; outline: as §4
MDA-MB-231 [32] = assay: Antiproliferative activity against human MDA-MB-231 cells at 100 uM after 72 hrs by MTT assay; type: functional; conditions: MDA-MB-231, 72 h; outline: as §4

Row | Structure (SMILES) | IC50 [1] [µM] | IC50 [2] [µM] | Activity [3] [%] | Activity [4] [%] | Activity (MDA-MB-231 [5]) [%] | Activity (MDA-MB-231 [6]) [%] | Activity (KG-1 [7]) [%] | Activity (KG-1 [8]) [%] | IC50 (KG-1 [9]) [µM] | IC50 [10] [µM] | IC50 (DU-145 [11]) [µM] | IC50 (MDA-MB-231 [12]) [µM] | IC50 [13] [µM] | Activity [14] [%] | Activity [22] [%] | Activity (KG-1 [23]) [%] | inhibition at 5 µM (DU-145 [24]) [%] | inhibition at 5 µM (MDA-MB-231 [25]) [%] | inhibition at 5 µM [26] [%] | also measured
1 | O=C(O)/C=C/c1ccc(-c2ccc(O)c(C34CC5CC(CC(C5)C3)C4)c2)c(Cl)c1 | 2.5 | 2.1 | 51 | 94 | 31 | 43 | 30 | 55 | 4.2 | 1.4 | 0.48 | 0.95 | 0.4 | 67 |  |  |  |  |  | inhibition at 2.5 µM (DU-145 [15]): 85%; inhibition at 2.5 µM (MDA-MB-231 [16]): 63%; inhibition at 2.5 µM [17]: 92%
2 | O=C(O)c1ccc2cc(-c3cccc(C45CC6CC(CC(C6)C4)C5)c3)ccc2c1 |  |  | 2 | 2 | 2 | 7 |  |  |  |  |  |  |  |  |  |  |  |  |  | inhibition of growth at 0.1 µM [18]: 4%; inhibition of growth at 1 µM [19]: 8%; IC50 [20]: > 0.5 µM; inhibition at 72 h, 0.5 µM [21]: 36%
3 | CCC(CC)(CC)c1cc(-c2ccc(/C=C/C(=O)O)cc2Cl)ccc1O | 8 | 5.37 |  |  |  |  | 3 | 4 |  | > 5 | > 5 | > 5 | > 5 | 0 | 90 | 14 | 2 | 2 | 5 | 
4 | CC12CC3CC(C)(C1)CC(c1cc(-c4ccc(/C=C/C(=O)O)cc4Cl)ccc1O)(C3)C2 | 0.5 | 2.27 |  |  |  |  | 0 | 0 | 13.5 | > 5 | > 5 | > 5 | 3.6 | 0 | 103 | 83 | 23 | 7 | 66 | 
5 | CC1(c2cc(-c3ccc(/C=C/C(=O)O)cc3Cl)ccc2O)SCCCS1 |  | 10.2 |  |  |  |  | 5 | 5 |  | > 5 | > 20 | > 20 | > 20 | 0 |  |  |  |  |  | inhibition at 20 µM [27]: 6%; inhibition at 20 µM (DU-145 [28]): 8%; inhibition at 20 µM (MDA-MB-231 [29]): 13%
6 | O=C(O)/C=C/c1ccc(-c2ccc(F)c(C34CC5CC(CC(C5)C3)C4)c2)c(Cl)c1 | 1 | 2.11 |  |  |  |  | 0 | 0 |  | > 5 | 16 | 67 | 6 | 0 | 90 |  |  |  |  | inhibition at 100 µM [30]: 95%; inhibition at 100 µM (DU-145 [31]): 84%; inhibition at 100 µM (MDA-MB-231 [32]): 83%
